Key:
Mus musculus [1] = assay: Immunomodulatory activity in C57BL/6 mouse assessed as lymphopenia at 10 mg/kg, po after 6 hrs by complete blood count analysis; type: functional
Procedure, shortened: (§1)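 Mice dosed orally with compound in 3% BSA vehicle; vehicle-only control group. Doses 0.3–10 mg/kg. At 6 h, isoflurane anesthesia, about 250 µl retro-orbital blood collected into EDTA tubes, mixed with anticoagulant, kept on tilt table, then complete blood count. Percent lymphopenia reported.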

[2] = target: T1, Sphingosine 1-phosphate receptor 3 (Homo sapiens, UniProt Q99500); assay: Agonist activity at human S1P3 receptor assessed as stimulation of [35S]GTPgammaS binding; type: functional
[3] = target: T2, Sphingosine 1-phosphate receptor 1 (Homo sapiens, UniProt P21453); assay: Agonist activity at human S1P1 receptor assessed as stimulation of [35S]GTPgammaS binding; type: functional
[4] = target: T1, Sphingosine 1-phosphate receptor 3; assay: Displacement of [33P]sphingosine-1-phosphate from human S1P3 receptor
[5] = target: T3, Sphingosine 1-phosphate receptor 4 (Homo sapiens, UniProt O95977); assay: Displacement of [33P]sphingosine-1-phosphate from human S1P4 receptor
T3 sequence (O95977 whole entry): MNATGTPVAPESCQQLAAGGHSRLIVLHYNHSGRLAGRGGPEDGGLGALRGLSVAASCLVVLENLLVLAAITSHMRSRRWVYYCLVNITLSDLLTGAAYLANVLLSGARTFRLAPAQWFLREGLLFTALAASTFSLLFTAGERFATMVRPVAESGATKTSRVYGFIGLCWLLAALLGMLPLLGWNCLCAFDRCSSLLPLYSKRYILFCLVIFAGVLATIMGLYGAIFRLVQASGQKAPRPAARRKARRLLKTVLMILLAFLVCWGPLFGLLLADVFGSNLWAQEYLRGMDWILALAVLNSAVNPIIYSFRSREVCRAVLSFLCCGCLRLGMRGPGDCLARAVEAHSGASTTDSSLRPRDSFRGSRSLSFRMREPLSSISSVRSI

[6] = target: T2, Sphingosine 1-phosphate receptor 1; assay: Displacement of [33P]sphingosine-1-phosphate from human S1P1 receptor
[7] = target: Sphingosine 1-phosphate receptor 5 (Homo sapiens, UniProt Q9H228); assay: Displacement of [33P]sphingosine-1-phosphate from human S1P5 receptor
Homo sapiens [8] = organism: Homo sapiens; assay: Ratio of EC50 for human S1P3 receptor to EC50 for human S1P1 receptor
Homo sapiens [9] = organism: Homo sapiens; assay: Ratio of IC50 for human S1P3 receptor to IC50 for human S1P1 receptor
Mus musculus [10] = assay: Immunomodulatory activity in po dosed C57BL/6 mouse assessed as lymphopenia after 6 hrs by complete blood count analysis; type: functional, organism-based; procedure, shortened: as §1

T2 sequence (P21453 whole entry): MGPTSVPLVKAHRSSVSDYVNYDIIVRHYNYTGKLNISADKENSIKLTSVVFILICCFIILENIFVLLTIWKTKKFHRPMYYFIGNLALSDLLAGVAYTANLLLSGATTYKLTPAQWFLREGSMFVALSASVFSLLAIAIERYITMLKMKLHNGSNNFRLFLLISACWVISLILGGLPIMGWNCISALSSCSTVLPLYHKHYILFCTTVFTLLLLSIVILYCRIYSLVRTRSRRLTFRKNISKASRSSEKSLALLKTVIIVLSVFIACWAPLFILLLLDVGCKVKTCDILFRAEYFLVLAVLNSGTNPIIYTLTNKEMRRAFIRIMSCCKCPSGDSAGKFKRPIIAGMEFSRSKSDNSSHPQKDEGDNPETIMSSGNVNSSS
Sphingosine 1-phosphate receptor 5, sequence (Q9H228 whole entry): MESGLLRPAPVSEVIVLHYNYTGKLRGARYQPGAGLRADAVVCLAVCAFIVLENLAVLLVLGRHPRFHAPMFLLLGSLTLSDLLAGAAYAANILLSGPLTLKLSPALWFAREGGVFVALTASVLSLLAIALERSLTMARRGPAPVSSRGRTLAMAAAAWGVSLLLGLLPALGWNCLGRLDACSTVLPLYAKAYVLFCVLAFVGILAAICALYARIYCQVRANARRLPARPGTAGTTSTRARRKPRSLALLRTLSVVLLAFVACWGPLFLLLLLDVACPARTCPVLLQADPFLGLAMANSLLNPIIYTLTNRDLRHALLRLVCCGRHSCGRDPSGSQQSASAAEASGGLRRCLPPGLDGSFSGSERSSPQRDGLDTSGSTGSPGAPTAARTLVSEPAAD
T1 sequence (Q99500 whole entry): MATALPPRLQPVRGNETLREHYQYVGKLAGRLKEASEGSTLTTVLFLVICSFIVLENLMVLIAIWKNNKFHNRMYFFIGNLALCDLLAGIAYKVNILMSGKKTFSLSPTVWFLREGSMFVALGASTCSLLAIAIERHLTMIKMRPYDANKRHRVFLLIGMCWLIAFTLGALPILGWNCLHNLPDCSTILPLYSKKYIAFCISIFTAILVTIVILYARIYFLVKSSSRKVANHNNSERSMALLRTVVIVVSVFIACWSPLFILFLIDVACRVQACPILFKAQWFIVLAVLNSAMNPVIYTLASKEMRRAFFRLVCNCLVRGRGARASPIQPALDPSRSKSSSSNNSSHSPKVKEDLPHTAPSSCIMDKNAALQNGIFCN

EC50 [2] [nM]	EC50 [3] [nM]	IC50 [4] [nM]	IC50 [5] [nM]	IC50 [6] [nM]	IC50 [7] [nM]	Ratio EC50 (Homo sapiens [8])	Ratio IC50 (Homo sapiens [9])	SMILES	Activity (Mus musculus [1]) [%]	Activity (Mus musculus [10])
–	–	–	–	–	–	–	–	CCCCCCCCOc1ccc(-c2c[nH]c([C@@](C)(N)CO)n2)cc1	83	–
–	–	–	–	–	–	–	–	CCCCCCCCc1ccc(NC(=O)[C@@](C)(N)CO)cc1	36	–
10.8	0.45	5.8	1.9	0.35	1.1	24	16.5	CCCCCCCCOc1ccc(-c2c[nH]c([C@@](C)(N)COP(=O)(O)O)n2)cc1F	–	–
–	–	–	–	–	–	–	–	CCCCCCCCOc1ccc(-c2c[nH]c([C@@](C)(N)CO)n2)c(F)c1	81	–
16.3	2.4	5.9	4	0.73	8.8	6.9	8.1	CCCCCCCCOc1ccc(NC(=O)[C@@](C)(N)COP(=O)(O)O)cc1	–	–
14.8	0.55	5.3	1.1	0.26	1.4	26.9	20.3	CCCCCCCCOc1ccc(-c2c[nH]c([C@@](C)(N)COP(=O)(O)O)n2)cc1	–	–
–	–	–	–	–	–	–	–	CCCCCCCCOc1ccc(NC(=O)[C@@](C)(N)CO)cc1F	65	–
9.8	2.1	3.6	1.8	0.35	3.2	4.7	10.2	CCCCCCCCOc1ccc(NC(=O)[C@@](C)(N)COP(=O)(O)O)c(F)c1	–	–
–	–	–	–	–	–	–	–	CCCCCCCCOc1ccc(NC(=O)[C@@](C)(N)CO)cc1	78	Dose-dependent effect
–	–	–	–	–	–	–	–	CCCCCCCOc1ccc(NC(=O)[C@@](C)(N)CO)cc1	72	–
–	–	–	–	–	–	–	–	CCCCCCCOc1ccc(-c2c[nH]c([C@@](C)(N)CO)n2)cc1	74	–
–	–	–	–	–	–	–	–	CCCCCCCCOc1ccc(-c2c[nH]c([C@@](C)(N)CO)n2)cc1F	70	–
10.1	1.1	5.9	3.5	0.14	6.9	9.2	42	CCCCCCCCOc1ccc(NC(=O)[C@@](C)(N)COP(=O)(O)O)cc1F	–	–
–	–	–	–	–	–	–	–	CCCCCCCCOc1ccc(NC(=O)[C@@](C)(N)CO)c(F)c1	66	–

SMILES	EC50 [2] [nM]	EC50 [3] [nM]	IC50 [4] [nM]	IC50 [5] [nM]	IC50 [6] [nM]	IC50 [7] [nM]	Ratio EC50 (Homo sapiens [8])	Ratio IC50 (Homo sapiens [9])	Activity (Mus musculus [1]) [%]	Activity (Mus musculus [10])
CCCCCCCCCCCCC/C=C/[C@@H](O)[C@@H](N)COP(=O)(O)O	3	7.9	0.66	2.4	0.47	–	–	–	–	–

Reference: ChEMBL document CHEMBL1149075, “Synthesis and evaluation of alkoxy-phenylamides and alkoxy-phenylimidazoles as potent sphingosine-1-phosphate receptor subtype-1 agonists” (Bioorg Med Chem Lett, 2009)
